From ChEMBL document CHEMBL2346559, “Optimization of benzoxazole-based inhibitors of Cryptosporidium parvum inosine 5'-monophosphate dehydrogenase” (J Med Chem, 2013) come the findings set out here.

Series [1] in a line: Cytotoxicity against human HEK293 cells after 3 days by Alamar blue assay. It is filed as cell-based. Particulars: read-out: LD50. Summed up:
(§1)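 Tested in parallel against HeLa, HEK293, COS and CHO cells. Viability was read as metabolic activity by alamarBlue and expressed as LD50.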
On the technique in general: The colour change of resazurin is a common sign of viable cells or microbes.

Series [2] in a line: Cytotoxicity against human HeLa cells after 3 days by Alamar blue assay. The note with it: read-out: LD50. The class given is cell-based. Summed up: as §1
Series [3] has as its target T1, Inosine-5'-monophosphate dehydrogenase (Cryptosporidium parvum, UniProt Q8T6T2).
T1 sequence (Q8T6T2 whole entry): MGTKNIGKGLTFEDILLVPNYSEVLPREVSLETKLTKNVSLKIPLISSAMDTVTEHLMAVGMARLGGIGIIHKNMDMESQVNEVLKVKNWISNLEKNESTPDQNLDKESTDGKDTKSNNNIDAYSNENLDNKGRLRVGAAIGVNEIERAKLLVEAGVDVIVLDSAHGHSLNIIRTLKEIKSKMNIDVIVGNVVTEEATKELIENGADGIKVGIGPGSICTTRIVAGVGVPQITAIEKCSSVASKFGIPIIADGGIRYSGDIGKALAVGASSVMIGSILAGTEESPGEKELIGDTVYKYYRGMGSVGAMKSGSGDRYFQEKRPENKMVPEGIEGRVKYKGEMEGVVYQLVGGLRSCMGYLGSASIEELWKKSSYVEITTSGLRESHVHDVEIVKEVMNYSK
The experiment in a line: Inhibition of Cryptosporidium parvum N-terminal His6-tagged IMPDH-mediated NADH production expressed in Escherichia coli BL21(DE3) preincubated for 5 mins prior to substrate addition by fluorescence assay in presence of BSA. In a few lines:
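Same CpIMPDH fluorescence assay (10 nM enzyme, 300 μM NAD, 150 μM IMP, pH 8.0 Tris buffer, 25 °C, 5 min inhibitor preincubation), run with 0.05% fatty-acid-free BSA added to gauge nonspecific protein binding. Quadruplicate points; IC50 averaged over three determinations.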

In series [4] the test system is Toxoplasma gondii. The experiment in a line: Antiparasitic activity against wild-type Toxoplasma gondii expressing eukaryotic IMPDH. It is filed as functional, organism-based.
Series [5] can be described thus: Cytotoxicity against CHO cells after 3 days by Alamar blue assay. The class given is cell-based, Cricetulus griseus. The note with it: chinese hamster, read-out: LD50. In a few lines:
as §1

For series [6], the system named is Toxoplasma gondii. The experiment in a line: Selectivity ratio of EC50 for wild-type Toxoplasma gondii to EC50 for Toxoplasma gondii expressing Cryptosporidium parvum IMPDH. The class given is functional.
Series [7] addresses T1, Inosine-5'-monophosphate dehydrogenase. The experiment in a line: Inhibition of Cryptosporidium parvum N-terminal His6-tagged IMPDH-mediated NADH production expressed in Escherichia coli BL21(DE3) preincubated for 5 mins prior to substrate addition by fluorescence assay.
Series [8] relates to Toxoplasma gondii. The experiment in a line: Antiparasitic activity against transgenic Toxoplasma gondii expressing Cryptosporidium parvum IMPDH. It is filed as functional, organism-based. Summed up: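 Engineered T. gondii strain that depends on CpIMPDH for guanine nucleotide synthesis, run alongside the wild-type RH strain, whose native eukaryotic IMPDH also gauges host-cell cytotoxicity. Antiparasitic EC50 is the average of three independent determinations unless otherwise stated, with some values from two determinations.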

Series [9] concerns the target Inosine-5'-monophosphate dehydrogenase 2 (Homo sapiens, UniProt P12268). Kind of series: Inhibition of human IMPDH2.
The nature of series [10]: Cytotoxicity against African green monkey COS cells after 3 days by Alamar blue assay. The class given is cell-based. The note with it: chlorocebus aethiops, read-out: LD50. In a few lines: as §1
The target of series [11] is T2, Inosine-5'-monophosphate dehydrogenase (Cryptosporidium parvum) (UniProt Q8T6T2).
T2 sequence (whole entry): T1 sequence (Q8T6T2 whole entry)

The target of series [12] is T2, Inosine-5'-monophosphate dehydrogenase (Cryptosporidium parvum). This is another data set of the same source.
The test system of series [13] is Liver. Kind of series: Half life in mouse liver microsomes by LC/MS/MS analysis in presence of NADPH. It is filed as ADME, Microsome. Summed up: (§2)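 Incubation with mouse liver microsomes at 37 °C, with and without NADPH. Percent of compound remaining measured at several time points; half-life from a fit to first-order decay.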
In general terms: Liver microsomes are a subcellular fraction often used to study metabolism.

Series [14] deals with Liver. The experiment in a line: Half life in mouse liver microsomes by LC/MS/MS analysis. It is filed as ADME, Microsome. Summed up: as §2

Regarding `CC(Oc1ccccc1Cl)C(=O)Nc1ccc2oc(-c3ccncc3)nc2c1` (stereo not given), the CC50 at 72 h in [1] is 12.5 µM; in series [2], > 50 µM; in series [5], > 50 µM; in series [10] it was > 50 µM. Besides, the figures for the IC50 in series [3], in [7] and in series [9] were 0.05 µM, 0.019 µM and > 5 µM, respectively. Besides, the EC50 (in general, the concentration needed to bring the measured effect to its halfway point) is 3 µM in the series on Toxoplasma gondii [4] and 0.9 µM with Toxoplasma gondii [8]. Moreover, in the series on Toxoplasma gondii [6], the “Ratio EC50” value turned out to be 3.

Turning to `C[C@H](Oc1cccc2ccccc12)C(=O)Nc1ccc2oc(-c3cncs3)nc2c1`, the IC50 – broadly, the point on the concentration scale where inhibition reaches its midpoint – was 0.004 µM in [3], 0.0027 µM in series [7] and > 5 µM in series [9]. Further, the Kis in series [11] worked out at 0.9 nM; in series [12], 1.6 nM. Moreover, the EC50 in the series on Toxoplasma gondii [8] was determined as 0.3 µM.

For `CC(Oc1cccc(Cl)c1Cl)C(=O)Nc1ccc2oc(-c3ccncc3)nc2c1` (stereo not given), the CC50 at 72 h in [1], in series [2], in series [5] and in series [10] was > 50 µM each time. Also, the IC50 in [3] is 0.011 µM; in series [7], 0.003 µM; in [9], > 5 µM. The EC50 in the series on Toxoplasma gondii [4] came out at 8 µM; in the series with Toxoplasma gondii [8], 0.22 µM. Also, the “Ratio EC50” value in the series with Toxoplasma gondii [6] came to 40.

For `C[C@H](Oc1cccc(Cl)c1Cl)C(=O)Nc1ccc2nc(-c3ccncc3)oc2c1`, the CC50 at 72 h in series [1], in [2], in [5] and in series [10] was > 50 µM throughout. Also, the results for the IC50 in series [3], in series [7] and in series [9] were 0.004 µM, 0.0006 µM and > 5 µM, respectively. The EC50 in the series with Toxoplasma gondii [4] amounted to 3 µM; in the series with Toxoplasma gondii [8], 0.02 µM. Also, the “Ratio EC50” value with Toxoplasma gondii [6] turned out to be 150. Besides, the t1/2 was 10 min in the series on Liver [13] and 9 min with Liver [14].

In the case of `C[C@@H](C(=O)Nc1ccc2oc(-c3ccncc3)nc2c1)c1ccccc1`, the IC50 was 0.028 µM in series [3], 0.0223 µM in series [7] and > 5 µM in [9]. Moreover, the Kis was determined as 40 nM in series [11] and 100 nM in [12]. For the same compound, the t1/2 is given as 43 min with Liver [13] and 130 min in the series with Liver [14]. Besides, the response in the series with Toxoplasma gondii [8] was half-maximal at 0.4 µM (EC50).

`C[C@H](Oc1cccc(Cl)c1Cl)C(=O)Nc1cc(Cl)c2oc(-c3ccncc3)nc2c1`: the IC50 was 0.6 µM in [3], 0.24 µM in series [7] and > 5 µM in series [9]. Moreover, the results for the Kis in series [11] and in [12] were 150 nM and 210 nM, respectively.

For `C[C@H](Nc1cccc(Cl)c1Cl)C(=O)Nc1ccc2oc(-c3ccncc3)nc2c1`, the CC50 at 72 h in series [1], in series [2], in series [5] and in series [10] was > 50 µM throughout. Further, the t1/2 in the series on Liver [13] came to 44 min; in the series with Liver [14] it was 110 min. Further, the IC50 in series [7] is 0.0005 µM; in [9], > 5 µM.

As for `CC(Oc1ccc(Cl)cc1Cl)C(=O)Nc1ccc2oc(-c3ccncc3)nc2c1` (stereo not given), the values for the IC50 in series [3], in [7] and in series [9] were 0.12 µM, 0.044 µM and > 5 µM, respectively. Besides, the Kis was determined as 33 nM in series [11] and 58 nM in series [12]. Further, the EC50 in the series on Toxoplasma gondii [8] turned out to be 0.65 µM.

For the compound `COc1ccc(OC(C)C(=O)Nc2ccc3oc(-c4ccncc4)nc3c2)cc1` (stereo not given), the CC50 at 72 h in series [1], in [2], in [5] and in series [10] was > 50 µM in each case. For the same compound, the IC50 is 0.034 µM in series [3], 0.028 µM in series [7] and > 5 µM in [9]. Moreover, the EC50 with Toxoplasma gondii [4] was > 25 µM; in the series on Toxoplasma gondii [8] it was 0.5 µM. Also, the “Ratio EC50” value in the series with Toxoplasma gondii [6] was >50.
